Values after ≈ are worked out from the molar mass of the structure shown.
Experiments:
[1] = system: Mycobacterium tuberculosis; experiment: Antimicrobial activity against Mycobacterium tuberculosis H37Rv ATCC 27294 harboring pFCA-lux AB gene measured under aerobic condition after 8 days by luminescence analysis; type: functional; details: H37Rv ATCC 27294, 192 h
Outline: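 MABA: replicating M. tb H37Rv exposed to compound aerobically for 8 days. […] Mean of at least two independent determinations ± SD.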

[2] = system: Mycobacterium tuberculosis; experiment: Antimicrobial activity against Mycobacterium tuberculosis H37Rv ATCC 27294 harboring pFCA-lux AB gene measured under anaerobic condition after 11 days by luminescence analysis; type: functional; details: H37Rv ATCC 27294, 264 h
Outline: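 LORA: luminescence-based low-oxygen-recovery assay on nonreplicating M. tb, 11-day anaerobic exposure. MIC is the mean of at least two independent determinations ± SD.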

Structure (SMILES) | MIC [1] [µM] | MIC [2] [µM]
O=C(N[C@@H]1COc2nc([N+](=O)[O-])cn2C1)c1ccc(OC(F)(F)F)cc1 | 1.8 (≈ 0.67 µg/mL) | 
O=C(Nc1cccc(-c2ccc(F)nc2)c1)N[C@@H]1COc2nc([N+](=O)[O-])cn2C1 | 0.23 (≈ 0.0916 µg/mL) | 15 (≈ 5.98 µg/mL)
O=C(Nc1ccc(-c2ccc(C(F)(F)F)cc2)cc1)N[C@@H]1COc2nc([N+](=O)[O-])cn2C1 | 0.19 (≈ 0.085 µg/mL) | > 32
O=C(Nc1ccc(-c2ccc(F)cc2)cc1)N[C@@H]1COc2nc([N+](=O)[O-])cn2C1 | 1.3 (≈ 0.517 µg/mL) | 9.1 (≈ 3.62 µg/mL)
O=C(Nc1ccc(-c2ccc(OC(F)(F)F)cc2)cc1)N[C@@H]1COc2nc([N+](=O)[O-])cn2C1 | 0.06 (≈ 0.0278 µg/mL) | 18 (≈ 8.34 µg/mL)
O=C(NCc1ccc(-c2ccc(OC(F)(F)F)cc2)cc1)N[C@@H]1COc2nc([N+](=O)[O-])cn2C1 | 1 (≈ 0.477 µg/mL) | 32 (≈ 15.3 µg/mL)
O=C(NCc1ccc(-c2ccc(C(F)(F)F)nc2)cc1)N[C@@H]1COc2nc([N+](=O)[O-])cn2C1 | 0.4 (≈ 0.185 µg/mL) | > 32
O=C(Nc1cccc(-c2ccc(C(F)(F)F)cc2)c1)O[C@@H]1COc2nc([N+](=O)[O-])cn2C1 | 0.04 (≈ 0.0179 µg/mL) | 1 (≈ 0.448 µg/mL)
O=C(Nc1cccc(-c2ccc(F)cc2)c1)O[C@@H]1COc2nc([N+](=O)[O-])cn2C1 | 0.027 (≈ 0.0108 µg/mL) | 1.5 (≈ 0.598 µg/mL)
O=C(Nc1cccc(-c2ccc(OC(F)(F)F)cc2)c1)O[C@@H]1COc2nc([N+](=O)[O-])cn2C1 | 0.06 (≈ 0.0279 µg/mL) | 0.85 (≈ 0.395 µg/mL)
O=C(Nc1cccc(-c2ccc(C(F)(F)F)nc2)c1)O[C@@H]1COc2nc([N+](=O)[O-])cn2C1 | 0.11 (≈ 0.0494 µg/mL) | 2.9 (≈ 1.3 µg/mL)
O=C(Nc1cccc(-c2ccc(F)nc2)c1)O[C@@H]1COc2nc([N+](=O)[O-])cn2C1 | 0.24 (≈ 0.0958 µg/mL) | 5.8 (≈ 2.32 µg/mL)
O=C(Nc1ccc(-c2ccc(C(F)(F)F)cc2)cc1)O[C@@H]1COc2nc([N+](=O)[O-])cn2C1 | 0.055 (≈ 0.0247 µg/mL) | > 32
O=C(Nc1ccc(-c2ccc(F)cc2)cc1)O[C@@H]1COc2nc([N+](=O)[O-])cn2C1 | 1.3 (≈ 0.518 µg/mL) | 18 (≈ 7.17 µg/mL)
O=C(Nc1ccc(-c2ccc(OC(F)(F)F)cc2)cc1)O[C@@H]1COc2nc([N+](=O)[O-])cn2C1 | 0.05 (≈ 0.0232 µg/mL) | > 32
O=C(Nc1ccc(-c2ccc(C(F)(F)F)nc2)cc1)O[C@@H]1COc2nc([N+](=O)[O-])cn2C1 | 0.25 (≈ 0.112 µg/mL) | 4.1 (≈ 1.84 µg/mL)
O=C(Nc1ccc(-c2ccc(F)nc2)cc1)O[C@@H]1COc2nc([N+](=O)[O-])cn2C1 | 0.13 (≈ 0.0519 µg/mL) | 4.3 (≈ 1.72 µg/mL)
O=C(Nc1ccc(-c2ccnc(C(F)(F)F)c2)cc1)O[C@@H]1COc2nc([N+](=O)[O-])cn2C1 | 0.75 (≈ 0.337 µg/mL) | 6.2 (≈ 2.79 µg/mL)
O=C(NCc1ccc(-c2ccc(C(F)(F)F)cc2)cc1)O[C@@H]1COc2nc([N+](=O)[O-])cn2C1 | 0.24 (≈ 0.111 µg/mL) | > 32
O=C(NCc1ccc(-c2ccc(F)cc2)cc1)O[C@@H]1COc2nc([N+](=O)[O-])cn2C1 | 0.11 (≈ 0.0454 µg/mL) | 4.5 (≈ 1.86 µg/mL)
O=C(NCc1ccc(-c2ccc(OC(F)(F)F)cc2)cc1)O[C@@H]1COc2nc([N+](=O)[O-])cn2C1 | 0.52 (≈ 0.249 µg/mL) | 2.4 (≈ 1.15 µg/mL)
O=C(NCc1ccc(-c2ccc(C(F)(F)F)nc2)cc1)O[C@@H]1COc2nc([N+](=O)[O-])cn2C1 | 0.69 (≈ 0.32 µg/mL) | 11 (≈ 5.1 µg/mL)
O=C(O[C@@H]1COc2nc([N+](=O)[O-])cn2C1)N1CCN(c2ccc(OC(F)(F)F)cc2)CC1 | 0.033 (≈ 0.0151 µg/mL) | 1.1 (≈ 0.503 µg/mL)
O=C(O[C@@H]1COc2nc([N+](=O)[O-])cn2C1)N1CC[C@H](Oc2ccc(OC(F)(F)F)cc2)C1 | 0.06 (≈ 0.0275 µg/mL) | 1.6 (≈ 0.733 µg/mL)
O=C(O[C@@H]1COc2nc([N+](=O)[O-])cn2C1)N1CCC(Oc2ccc(C(F)(F)F)nc2)CC1 | 0.14 (≈ 0.064 µg/mL) | 27 (≈ 12.3 µg/mL)
CN(Cc1ccc(OC(F)(F)F)cc1)C1CCN(C(=O)O[C@@H]2COc3nc([N+](=O)[O-])cn3C2)CC1 | 0.18 (≈ 0.0899 µg/mL) | 26 (≈ 13 µg/mL)
O=C(COc1ccc(OC(F)(F)F)cc1)N[C@@H]1COc2nc([N+](=O)[O-])cn2C1 | 0.16 (≈ 0.0644 µg/mL) | 10 (≈ 4.02 µg/mL)
O=[N+]([O-])c1cn2c(n1)OC[C@@H](OCc1ccc(-c3ccc(OC(F)(F)F)cc3)cc1)C2 | 0.35 (≈ 0.152 µg/mL) | 

Source: ChEMBL document CHEMBL1944507, “Structure-activity relationships for amide-, carbamate-, and urea-linked analogues of the tuberculosis drug (6S)-2-nitro-6-{[4-(trifluoromethoxy)benzyl]oxy}-6,7-dihydro-5H-imidazo[2,1-b][1,3]oxazine (PA-824)” (J Med Chem, 2012)
